Measured values as given in PMC5656813 (Arthritis & Rheumatology (Hoboken, N.j.), 2017).

What was measured:
[1] = Studies 1 and 2, steady‐state plasma PK of filgotinib and its major metabolite; type: in vivo, human; settings: for Cmax / Tmax / AUC: human, plasma, oral
Procedure, shortened: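 RA patients on stable methotrexate took oral test compound or placebo capsules for 4 weeks: 200 mg once daily or 100 mg twice daily (study 1), or 30, 75, 150 or 300 mg once daily (study 2). In a subset (12 and 15 patients), plasma parent and major metabolite were sampled predose and 1, 2, 3, 5 and 8 h after the morning dose, at week 2 or 4. Descriptive statistics were calculated by dose.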

[2] = cited from earlier work
[3] = system: RA patients with an inadequate response to MTX; experiment: Study 1; type: in vivo, human
Procedure, shortened: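 Randomized, double-blind, placebo-controlled trial at one site, 36 RA patients. Patients had MTX for ≥6 months and a stable 7.5–25 mg/week dose for ≥4 weeks, continued throughout. Oral capsules for 4 weeks: 200 mg once daily or 100 mg twice daily. ACR20/50/70 responses, DAS28-CRP and ACR core components (pain VAS, HAQ DI) scored as change from baseline. Intent-to-treat population.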

[4] = system: RA patients with an inadequate response to MTX; experiment: Study 2; type: in vivo, human; settings: for ACR20 responders at week 4 / ACR50 responders at week 4 / DAS28‐CRP, mean change from baseline at week 4 / EULAR cumulative score, good/moderate, at week 4 / HAQ DI score, mean change from baseline at week 4 / Patient's assessment of pain, mean change from baseline at week 4 / Patient's global assessment of disease activity, mean change from baseline at week 4 / Physician's global assessment of disease activity, mean change from baseline at week 4 / Remission rate (DAS28‐CRP <2.6) at week 4 / SJC66, mean change from baseline at week 4 / Serum CRP, mean change from baseline at week 4 / TJC68, mean change from baseline at week 4: study 2
Procedure, shortened: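 Randomized, double-blind, placebo-controlled dose-ranging trial: 91 RA patients, 19 sites in 4 countries, 1:1:1:1:1 allocation. Patients had MTX for ≥12 weeks and a stable 7.5–25 mg/week dose for ≥4 weeks, continued throughout. Oral capsules once daily at 30, 75, 150 or 300 mg for 4 weeks. Read-outs: ACR responses, DAS28-CRP and HAQ DI change from baseline at week 4. Intent-to-treat population.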

JAK‐1 relative to JAK‐2 = settings: human whole blood assays; cited from earlier work
[5] = system: VCAM‐1, ICAM‐1, MMP‐3, haptoglobin, IL‐18, YKL‐40; experiment: Study 2, PD marker proteins in plasma; type: in vivo, human; settings: 75, 150, or 300 mg, after 4 weeks
Procedure, shortened: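 Plasma taken at baseline and week 4 from all study 2 participants. Dosed once daily for 4 weeks. YKL-40 measured by ELISA; VCAM-1, ICAM-1, MMP-3, haptoglobin and IL-18 quantified by a second technology at a service laboratory. Each patient normalized to own baseline, expressed as percent change. Mean ± SEM; Kruskal-Wallis test with Dunn's post hoc test.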

With `O=C(Nc1nc2cccc(-c3ccc(CN4CCS(=O)(=O)CC4)cc3)n2n1)C1CC1` [Filgotinib] the “dose proportionality of PK” value ([1]; 30–300 mg range) was “essentially dose proportional”, the Cmax ([1]; 30 mg) was 71.6 ng/mL and the Tmax ([1]; 30 mg) was 1 h. The AUC ([1]; 30 mg, AUCtau of filgotinib, steady state, 30 mg once daily, study 2, arithmetic mean (coefficient of variation)) was 1340 ng·h/mL, the Cmax ([1]; 75 mg) was 492 ng/mL and the Cmax ([1]; 100 mg) was 730 ng/mL. The AUC ([1]; 100 mg, AUCtau of filgotinib, steady state, 100 mg twice daily, study 1, arithmetic mean (coefficient of variation)) was 2470 ng·h/mL, the Cmax ([1]; 150 mg) was 1160 ng/mL and the Tmax ([1]; 150 mg) was 1 h. The AUC ([1]; 150 mg, AUCtau of filgotinib, steady state, 150 mg once daily, study 2, arithmetic mean (coefficient of variation)) was 6440 ng·h/mL, the AUC ([1]; 150 mg, AUCtau, other 4 patients, 150 mg once daily, study 2) was 4790 to 5290 ng·h/mL and the Cmax ([1]; 200 mg) was 1430 ng/mL. It also gave an AUC ([1]; 200 mg, AUCtau of filgotinib, steady state, 200 mg once daily, study 1, arithmetic mean (coefficient of variation)) of 5380 ng·h/mL, a Cmax ([1]; 300 mg) of 1340 ng/mL and an AUC ([1]; 300 mg, AUCtau of filgotinib, steady state, 300 mg once daily, study 2, arithmetic mean (coefficient of variation)) of 7710 ng·h/mL. For the same compound, the “time of dosing to attain steady state” value ([1]; in vivo) was at most 2 days, the “PK half‐life” value [2] was about 7 h and the “ACR20 responders at week 4” value ([3]; 100 mg twice daily, study 1) was 11 (91.7) no. (%). For the same compound, the “ACR50 responders at week 4” value ([3]; 100 mg twice daily, study 1) was 4 (33.3) no. (%), the “DAS28‐CRP, mean change from baseline at week 4” value (from here on “DAS28‐CRP, mean change”) ([3]; 100 mg twice daily, study 1) was −2.81 and the “HAQ DI score, mean change from baseline at week 4” value (“HAQ DI score, mean change” below) ([3]; 100 mg twice daily, study 1) was −0.52. The “Patient's assessment of pain, mean change from baseline at week 4” value ([3]; 100 mg twice daily, study 1) was −29.8 0–10‐cm VAS, the “Patient's global assessment of disease activity, mean change from baseline at week 4” value ([3]; 100 mg twice daily, study 1) was −25.8 0–10‐cm VAS and the “Physician's global assessment of disease activity, mean change from baseline at week 4” value ([3]; 100 mg twice daily, study 1) was −35.0 0–10‐cm VAS. The “Remission rate (DAS28‐CRP <2.6) at week 4” value (from here on “Remission rate”) ([3]; 100 mg twice daily, study 1) was 3 (25.0) no. (%), the “SJC66, mean change from baseline at week 4” value (“SJC66, mean change” for short) ([3]; 100 mg twice daily, study 1) was −15.4 and the “Serum CRP, mean change from baseline at week 4” value (“Serum CRP, mean change” below) ([3]; 100 mg twice daily, study 1) was -13.84 mg/L. The “TJC68, mean change from baseline at week 4” value (shortened to “TJC68, mean change”) ([3]; 100 mg twice daily, study 1) was −36.3, the “time to normalization of serum CRP level” value ([3]; 200 mg once daily and 100 mg twice daily, study 1) was at most 1 week and the “ACR20 responders at week 4” value ([3]; 200 mg once daily, study 1) was 9 (75.0) no. (%). The “ACR50 responders at week 4” value ([3]; 200 mg once daily, study 1) was 2 (16.7) no. (%), the “DAS28‐CRP, mean change” value ([3]; 200 mg once daily, study 1) was −2.23 and the “HAQ DI score, mean change” value ([3]; 200 mg once daily, study 1) was −0.57. The “Patient's assessment of pain, mean change from baseline at week 4” value ([3]; 200 mg once daily, study 1) was −24.3 0–10‐cm VAS, the “Patient's global assessment of disease activity, mean change from baseline at week 4” value ([3]; 200 mg once daily, study 1) was −23.8 0–10‐cm VAS and the “Physician's global assessment of disease activity, mean change from baseline at week 4” value ([3]; 200 mg once daily, study 1) was −26.7 0–10‐cm VAS. The “Remission rate” value ([3]; 200 mg once daily, study 1) was 2 (16.7) no. (%), the “SJC66, mean change” value ([3]; 200 mg once daily, study 1) was −12.8 and the “Serum CRP, mean change” value ([3]; 200 mg once daily, study 1) was -35.05 mg/L. For the same compound, the “TJC68, mean change” value ([3]; 200 mg once daily, study 1) was −23.1, the “patients achieving an ACR20 response” value ([3]; study 1, all filgotinib‐treated patients, end of 4 weeks) was over 83% and the “ACR20 responders at week 4” value ([4]; 30 mg once daily) was 6 (35.3) no. (%). The “ACR50 responders at week 4” value ([4]; 30 mg once daily) was 2 (11.8) no. (%), the “DAS28‐CRP, mean change” value ([4]; 30 mg once daily) was −1.08 and the “EULAR cumulative score, good/moderate, at week 4” value ([4]; 30 mg once daily) was 58.8%. For the same compound, the “HAQ DI score, mean change” value ([4]; 30 mg once daily) was −0.15, the “Patient's assessment of pain, mean change from baseline at week 4” value ([4]; 30 mg once daily) was −7.41 0–10‐cm VAS and the “Patient's global assessment of disease activity, mean change from baseline at week 4” value ([4]; 30 mg once daily) was −11.88 0–10‐cm VAS. The “Physician's global assessment of disease activity, mean change from baseline at week 4” value ([4]; 30 mg once daily) was −9.76 0–10‐cm VAS, the “Remission rate” value ([4]; 30 mg once daily) was 2 (11.8) no. (%) and the “SJC66, mean change” value ([4]; 30 mg once daily) was −6.24. The “Serum CRP, mean change” value ([4]; 30 mg once daily) was -13.28 mg/L, the “TJC68, mean change” value ([4]; 30 mg once daily) was −10.18 and the “ACR20 responders at week 4” value ([4]; 75 mg once daily) was 12 (54.5) no. (%). The “ACR50 responders at week 4” value ([4]; 75 mg once daily) was 6 (27.3) no. (%), the “DAS28‐CRP, mean change” value ([4]; 75 mg once daily) was −1.72 and the “EULAR cumulative score, good/moderate, at week 4” value ([4]; 75 mg once daily) was 68.2%. For the same compound, the “HAQ DI score, mean change” value ([4]; 75 mg once daily) was −0.47, the “Patient's assessment of pain, mean change from baseline at week 4” value ([4]; 75 mg once daily) was −21.27 0–10‐cm VAS and the “Patient's global assessment of disease activity, mean change from baseline at week 4” value ([4]; 75 mg once daily) was −21.00 0–10‐cm VAS. For the same compound, the “Physician's global assessment of disease activity, mean change from baseline at week 4” value ([4]; 75 mg once daily) was −27.09 0–10‐cm VAS, the “Remission rate” value ([4]; 75 mg once daily) was 3 (13.6) no. (%) and the “SJC66, mean change” value ([4]; 75 mg once daily) was −8.42. The “Serum CRP, mean change” value ([4]; 75 mg once daily) was -15.09 mg/L, the “TJC68, mean change” value ([4]; 75 mg once daily) was −13.72 and the “ACR20 responders at week 4” value ([4]; 150 mg once daily) was 6 (40.0) no. (%). For the same compound, the “ACR50 responders at week 4” value ([4]; 150 mg once daily) was 0 no. (%), the “DAS28‐CRP, mean change” value ([4]; 150 mg once daily) was −1.80 and the “EULAR cumulative score, good/moderate, at week 4” value ([4]; 150 mg once daily) was 66.7%. For the same compound, the “HAQ DI score, mean change” value ([4]; 150 mg once daily) was −0.26, the “Patient's assessment of pain, mean change from baseline at week 4” value ([4]; 150 mg once daily) was −14.07 0–10‐cm VAS and the “Patient's global assessment of disease activity, mean change from baseline at week 4” value ([4]; 150 mg once daily) was −12.33 0–10‐cm VAS. The “Physician's global assessment of disease activity, mean change from baseline at week 4” value ([4]; 150 mg once daily) was −24.87 0–10‐cm VAS, the “Remission rate” value ([4]; 150 mg once daily) was 0 no. (%) and the “SJC66, mean change” value ([4]; 150 mg once daily) was −10.52. For the same compound, the “Serum CRP, mean change” value ([4]; 150 mg once daily) was -20.50 mg/L, the “TJC68, mean change” value ([4]; 150 mg once daily) was −14.85 and the “patients achieving remission (DAS28‐CRP <2.6)” value ([4]; 300 mg group, within 4 weeks) was “up to 25%”. For the same compound, the “ACR20 responders at week 4” value ([4]; 300 mg once daily) was 13 (65.0) no. (%), the “ACR50 responders at week 4” value ([4]; 300 mg once daily) was 9 (45.0) no. (%) and the “DAS28‐CRP, mean change” value ([4]; 300 mg once daily) was −2.25. The “EULAR cumulative score, good/moderate, at week 4” value ([4]; 300 mg once daily) was 80.0%, the “HAQ DI score, mean change” value ([4]; 300 mg once daily) was −0.68 and the “Patient's assessment of pain, mean change from baseline at week 4” value ([4]; 300 mg once daily) was −29.85 0–10‐cm VAS. The “Patient's global assessment of disease activity, mean change from baseline at week 4” value ([4]; 300 mg once daily) was −25.85 0–10‐cm VAS, the “Physician's global assessment of disease activity, mean change from baseline at week 4” value ([4]; 300 mg once daily) was −29.20 0–10‐cm VAS and the “Remission rate” value ([4]; 300 mg once daily) was 5 (25.0) no. (%). For the same compound, the “SJC66, mean change” value ([4]; 300 mg once daily) was −8.48, the “Serum CRP, mean change” value ([4]; 300 mg once daily) was -20.98 mg/L and the “TJC68, mean change” value ([4]; 300 mg once daily) was −14.68. For the same compound, the “patients achieving an ACR20 response” value ([4]; study 2, 300 mg, week 4) was 65%, the “selectivity for inhibition of JAK‐1 relative to JAK‐2” value (JAK‐1 relative to JAK‐2) was about 30 fold and the “effect on levels of circulating PD markers” value [5] was “dose‐dependent effect”.
